How the values were obtained:
[1] = Selectivity index, ratio of CC50 for human Huh7.5.1 cells to EC50 for EGFP-fused HCV JFH-1 harboring K78E/E2-G451R/NS3-M260K/NS5A-T462I mutant infected in human Huh7.5.1 cells; format: toxicity, cell-based; settings: read-out: Ratio CC50/EC50
[2] = system: Hepatitis C virus; test: Antiviral activity against EGFP-fused HCV JFH-1 harboring K78E/E2-G451R/NS3-M260K/NS5A-T462I mutant infected in human Huh7.5.1 cells assessed as reduction in viral RNA level after 2 days by qRT-PCR analysis; format: functional, organism-based, Hepacivirus hominis; settings: JFH-1, Huh-7.5.1, 48 h
Method in brief: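 Huh7.5.1 cells at 1×10^4/well, grown overnight at 37 °C. HCVcc was mixed with serially diluted compound (top 30 or 6 μM), given alone or with the named drug, and added to the cells. Viral RNA was read by qRT-PCR after 2 days. EC50 is the concentration giving 50% RNA reduction.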

[3] = system: Hepatitis C virus; test: Antiviral activity against GFP-fused HCV JFH-1 harboring K78E/E2-G451R/NS3-M260K/NS5A-T462I mutant infected in human Huh7.5.1 cells assessed as reduction in viral infection at 10 uM preincubated for 2 hrs followed by viral infection and measured after 48 hrs by epifluorescence microscopic analysis relative to control; format: functional, Hepacivirus hominis; design: scale not given: the % may be the effect or the level left
Method in brief: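 Primary screen at 10 μM. Huh7.5.1 cells were pretreated 2 h, then infected with GFP-HCV (MOI 1). GFP intensity was checked by fluorescence microscopy at 48 h. Hits needed over 50% fluorescence decay before dose-response retesting.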

[4] = Cytotoxicity against human Huh7.5.1 cells assessed as decrease in cell viability after 48 hrs by WST1 assay; format: cell-based
Method in brief: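 Cells seeded at 1 × 10^4 per well and cultured overnight at 37 °C, then incubated 48 h with serially diluted compounds. Viability read with WST-1 reagent as absorbance at OD450/OD630.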

[5] = system: Hepatitis C virus; test: Antiviral activity against HCV JFH-1 harboring K78E/E2-G451R/NS3-M260K/NS5A-T462I mutant infected in human Huh7.5.1 cells after 2 days by renilla luciferase reporter gene assay; format: functional, organism-based, Hepacivirus hominis; settings: JFH-1, Huh-7.5.1, 48 h
Method in brief: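 Renilla luciferase reporter HCVcc (hRluc inserted in NS5A, aa 399/400) came from electroporated Huh7.5.1 supernatant. Virus plus serially diluted compound (top 30 or 6 μM) was added to Huh7.5.1 cells (1×10^4/well) and luminescence read. EC50 is 50% luminescence reduction.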

[6] = Inhibition of C-terminal 6-His tagged recombinant human DHODH N-terminal domain delta29 mutant expressed in Escherichia coli BL21(DE3) using dihydroorotate as substrate measured every 30 secs for 6 mins by DCIP dye based assay
Method in brief: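 Enzyme purified by HisTrap then size exclusion. Reaction started with 500 μM dihydroorotate. DCIP decrease read at 600 nm. Inhibition = (1 − Vi/V0) × 100. IC50 from 8–9 concentrations in triplicate by sigmoidal fit.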

Compound | selectivity ratio [1] | EC50 [2] [nM] | Activity [3] [%] | CC50 at 48 h [4] [nM] | EC50 [5] [nM] | IC50 [6] [nM]
Cc1c(-c2ccc(Cc3ccc(OC(F)(F)F)cc3)cc2)[nH]c2cccc(F)c2c1=O | > 6 | 360 to 1560 | >50 | > 10000 | – | –
CCNc1ccc(Oc2ccc(-c3[nH]c4cccc(F)c4c(=O)c3C)cc2F)cc1 | > 58 | 170 | >50 | > 10000 | – | –
Cc1c(-c2ccc(COc3ccc(SC(F)(F)F)cc3)cc2)[nH]c2cccc(F)c2c1=O | > 6 | 1590 | >50 | > 10000 | – | –
Cc1c(-c2ccc(Cc3ccc(OCC(F)(F)F)cc3)cc2)[nH]c2cccc(F)c2c1=O | > 6 | 840 | >50 | > 5000 | – | –
COc1ccc(Cc2ccc(-c3[nH]c4cccc(F)c4c(=O)c3C)cc2)cc1 | > 5 | 2170 | >50 | > 10000 | – | –
Cc1c(-c2ccc(Cc3ccc(S(=N)(=O)C(F)(F)F)cc3)cc2)[nH]c2cccc(F)c2c1=O (centres undefined) | > 7 | 1420 | >50 | > 10000 | – | –
Cc1c(-c2ccc(Cc3ccc(S(F)(F)(F)(F)F)cc3)cc2)[nH]c2cccc(F)c2c1=O | > 7 | 730 | >50 | > 5000 | – | –
Cc1c(-c2ccc(Cc3ccc([S+]([O-])C(F)(F)F)cc3)cc2)[nH]c2cccc(F)c2c1=O (centres undefined) | > 7 | 760 | >50 | > 5000 | – | –
Cc1c(-c2ccc(Cc3ccc(S(=O)(=O)C(F)(F)F)cc3)cc2)[nH]c2cccc(F)c2c1=O | > 2 | 1760 | >50 | > 2500 | – | –
Cc1c(-c2ccc(Oc3ccc(N4CCCC4)cc3)c(F)c2)[nH]c2cccc(F)c2c1=O | > 285 | 35 | >50 | > 10000 | – | –
CC(C)OC(=O)[C@H](C)N[P@](=O)(OC[C@H]1O[C@@H](n2ccc(=O)[nH]c2=O)[C@](C)(F)[C@@H]1O)Oc1ccccc1 [SOFOSBUVIR] | – | – | – | – | 170 | –
Cc1c(-c2ccc(Cc3ccc(Cl)cc3)cc2)[nH]c2cccc(F)c2c1=O | > 2 | 4400 | >50 | > 10000 | – | –
Cc1c(-c2ccc(Cc3ccc(C(C)(O)C(F)(F)F)cc3)cc2)[nH]c2cccc(F)c2c1=O (centres undefined) | > 23 | 110 | >50 | > 2500 | – | –
C#CCCC1(CCN(CC)c2ccc(Oc3ccc(-c4nc5cccc(F)c5c(OC)c4C)cc3F)cc2)N=N1 | – | > 5000 | >50 | – | – | 1030
CCCN(CC)c1ccc(Oc2ccc(-c3[nH]c4cccc(F)c4c(=O)c3C)cc2F)cc1 | > 151 | 66 | >50 | > 10000 | – | –
C#CCCC1(CCN(CC)c2ccc(Oc3ccc(-c4[nH]c5cccc(F)c5c(=O)c4C)cc3F)cc2)N=N1 | – | 8 | >50 | – | – | 250
Cc1c(-c2ccc(Oc3ccc(SC(F)(F)F)cc3)c(F)c2)[nH]c2cccc(F)c2c1=O | > 27 | 360 | >50 | > 10000 | – | –
Cc1c(-c2ccc(Cc3ccc(SC(F)(F)F)cc3)cc2)[nH]c2cccc(F)c2c1=O | > 27 | 360 to 1560 | >50 | > 10000 | – | –

Compound | selectivity ratio [1] | EC50 [2] [nM] | Activity [3] [%] | CC50 at 48 h [4] [nM] | EC50 [5] [nM] | IC50 [6] [nM]
Cc1c(-c2ccc(Oc3ccc(N(C)C)cc3)c(F)c2)[nH]c2cccc(F)c2c1=O | > 10 | 1050 | >50 | > 10000 | – | –
Cc1c(-c2ccc(Cc3ccc(SC(F)(F)F)cc3)cc2)[nH]c2c(F)cccc2c1=O | > 3 | 1850 | >50 | > 5000 | – | –
Cc1c(-c2ccc(Oc3ccc(N4CCCCC4)cc3)c(F)c2)[nH]c2cccc(F)c2c1=O | > 100 | 100 | >50 | > 10000 | – | –
Cc1c(-c2ccc(Cc3ccc(N4CCCCC4)cc3)cc2)[nH]c2cccc(F)c2c1=O | > 5 | 1920 | >50 | > 10000 | – | –
Cc1c(-c2ccc(CNC(=O)c3ccc(SC(F)(F)F)cc3)cc2)[nH]c2cccc(F)c2c1=O | > 5 | 11000 | >50 | > 50000 | – | –
Cc1c(-c2ccc(Cc3ccc(SC(F)(F)F)cc3)cc2)[nH]c2cc(F)ccc2c1=O | > 5 | 970 | >50 | > 5000 | – | –
Cc1c(-c2ccc(OCCN3CCCCC3)cc2)[nH]c2cccc(F)c2c1=O | > 6 | 16600 | >50 | > 100000 | – | –
Cc1c(-c2ccc(OCCCN3CCOCC3)cc2)[nH]c2cccc(F)c2c1=O | > 4 | 28100 | >50 | > 100000 | – | –
Cc1c(-c2ccc(Cc3ccc(C(C)(C)C)cc3)cc2)[nH]c2cccc(F)c2c1=O | > 17 | 290 | >50 | > 5000 | – | –
Cc1c(-c2ccc(Cc3ccc(N4CCOCC4)cc3)cc2)[nH]c2cccc(F)c2c1=O | > 3 | 3650 | >50 | > 10000 | – | –
Cc1c(-c2ccc(Cc3ccc(OC(F)F)cc3)cc2)[nH]c2cccc(F)c2c1=O | > 5 | 1010 | >50 | > 5000 | – | –
CCN(CC)CCOc1ccc(-c2[nH]c3cccc(F)c3c(=O)c2C)cc1 | > 4 | 25600 | >50 | > 100000 | – | –
Cc1c(-c2ccc(Cc3ccc(SC(F)(F)F)cc3)cc2)[nH]c2ccc(F)cc2c1=O | > 4 | 2480 | >50 | > 10000 | – | –
CN=S(=O)(c1ccc(Cc2ccc(-c3[nH]c4cccc(F)c4c(=O)c3C)cc2)cc1)C(F)(F)F (centres undefined) | > 2 | 5390 | >50 | > 10000 | – | –
Cc1c(-c2ccc(Oc3ccc(N4CCNCC4)cc3)c(F)c2)[nH]c2cccc(F)c2c1=O | > 4 | 2570 | >50 | > 10000 | – | –
CCN(C)c1ccc(Oc2ccc(-c3[nH]c4cccc(F)c4c(=O)c3C)cc2F)cc1 | > 42 | 240 | >50 | > 10000 | – | –
Cc1c(-c2ccc(Cc3ccc(C(O)C(F)(F)F)cc3)cc2)[nH]c2cccc(F)c2c1=O (centres undefined) | > 3 | 3490 | >50 | > 10000 | – | –
Cc1c(-c2ccc(-c3ccc(SC(F)(F)F)cc3)cc2)[nH]c2cccc(F)c2c1=O | > 4 | 2330 | >50 | > 10000 | – | –

Reference: ChEMBL document CHEMBL4334439, “Discovery, Optimization, and Target Identification of Novel Potent Broad-Spectrum Antiviral Inhibitors” (J Med Chem, 2019)
